Assay results taken from ChEMBL document CHEMBL4513216, “Probing the Open Global Health Chemical Diversity Library for Multistage-Active Starting Points for Next-Generation Antimalarials” (ACS Infect Dis, 2020).

Assay: Toxicity liver stage against HepG2, at 10uM
Format: cell-based
Set-up: test concentration 10 uM, cell line HepG2-A16-CD81EGFP
Details: human, HepG2-A16-CD81EGFP cells; read-out: INHIBITION
Outline: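 Uninfected HepG2-A16-CD81EGFP cells, 3 × 10^3 per well, 1536-well, plated on prespotted compound at 10 μM final, parasite-free screening media added to match infected plates; puromycin 10 μM positive, DMSO 0.5% negative; run in parallel with 48 h PbLuc assay at 37 °C, 5% CO2; viability by CellTiter-Glo luminescence, normalized to controls.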
Work on `CN(C(=O)CNCCn1cccn1)C1(C#N)CCCCC1` yielded a cytotoxicity at 10 µM of 2.04%. `c1cnc(N2CCO[C@H]3CN(Cc4csnn4)C[C@H]32)cn1` gave a cytotoxicity at 10 µM of 4.23%. Compound `CSc1cccc(CN(C)C(=O)Cn2ncc(N3CCCC3)cc2=O)c1` has a cytotoxicity at 10 µM of -2.01%. For `Cn1cc(CN2CCCC23CCN(C(=O)c2ccccc2)CC3)cn1`, the cytotoxicity at 10 µM was 0.613%. Compound `Cc1nn(C)c2c(=O)n(Cc3ccc(C#N)cc3)nnc12` has a cytotoxicity at 10 µM of 3.12%. In the case of `Fc1ccccc1CN1C[C@@H]2OCCN(c3ncccn3)[C@@H]2C1`, the cytotoxicity at 10 µM is reported as -74%. `CN(c1nc(Cn2cnccc2=O)cs1)C1CC1` showed a cytotoxicity at 10 µM of -6.59%. Compound `Cc1ncc2c(c1CNC(=O)C1(C)CCCO1)CCNC2` (stereo not drawn) has a cytotoxicity at 10 µM of -45.6%. Work on `O=C(c1cnc(-c2cnccn2)s1)N1CCCC1Cn1cccn1` (stereo not drawn) yielded a cytotoxicity at 10 µM of -3.99%. With `CCCOc1ccc(Cl)cc1C(=O)N1CCC(n2cncn2)CC1` the cytotoxicity at 10 µM was 2.93%. `CC(=O)NCCC(=O)NCc1ccc(Br)cc1Cl` showed a cytotoxicity at 10 µM of 0.871%. Work on `O=C(O)c1ccc(CCNC(=O)C2(O)Cc3ccccc3C2)cc1` yielded a cytotoxicity at 10 µM of 3.69%. `O=C(c1cccc2c1OCCO2)N1CCCC1Cn1cccn1` (stereo not drawn) showed a cytotoxicity at 10 µM of -10.7%. `O=C(Nc1ccc(F)cc1)C1CNCCN1C(=O)CSc1ccncc1` (stereo not drawn) gave a cytotoxicity at 10 µM of -0.316%. `CC(C)c1ccc(CN2CCC3(CCCN(c4nncs4)C3)C2)cc1` (stereo not drawn) gave a cytotoxicity at 10 µM of -1.15%. In the case of `COc1ccc(NC(=O)CSC(F)(F)F)cn1`, the cytotoxicity at 10 µM is reported as -96.6%. With `Cc1ccc(F)c(S(=O)(=O)NCc2cccc(N3CCOC3=O)c2)c1` the cytotoxicity at 10 µM was 9.62%. With `c1ccc(CO[C@H]2CO[C@@]3(CCCN(Cc4cccnc4)C3)C2)nc1` the cytotoxicity at 10 µM was -6.37%. Work on `COc1ccccc1N1CCCC(Nc2nccnc2C#N)C1` (stereo not drawn) yielded a cytotoxicity at 10 µM of 18.3%. With `COC(C)c1cccc(NCc2cccc(O)c2)c1` (stereo not drawn) the cytotoxicity at 10 µM was -0.334%. In the case of `COc1ccc2c(c1)nc1n2[C@@H](CNCc2nccs2)COC1`, the cytotoxicity at 10 µM is reported as -1.57%. In the case of `Cc1sc2nc(C(F)(F)F)nc(N3CCCN(C)CC3)c2c1C`, the cytotoxicity at 10 µM is reported as -26.8%. In the case of `OC1(CN2CCOC(Cn3cccn3)C2)CCCCC1` (stereo not drawn), the cytotoxicity at 10 µM is reported as -6.11%. In the case of `CN1CCN(CC2CC2)C(=O)C12CCN(C(=O)c1ccnnc1)CC2`, the cytotoxicity at 10 µM is reported as 8.49%. Compound `Cc1cc2n(n1)CC(CNCc1ccc(-n3ccnc3C)nc1)CN2` (stereo not drawn) has a cytotoxicity at 10 µM of -11.7%. For `c1ccc2[nH]c(C3CCN(Cc4noc(C5CC5)n4)CC3)cc2c1`, the cytotoxicity at 10 µM was 7.67%. `CC(=O)N1CCC2(CC1)COCCN2CCN(C)C` showed a cytotoxicity at 10 µM of -7.98%. In the case of `Cc1nc(C2CCCN2C(=O)CCCOc2cccc(F)c2)no1` (stereo not drawn), the cytotoxicity at 10 µM is reported as 5.09%. For `CCn1c(CN(C)C)nnc1C1CCN(Cc2ccc(Cl)cc2F)CC1`, the cytotoxicity at 10 µM was -2.53%. Work on `Cc1cc(C)cc(NC(=O)c2cnc(N3CCN(C)CC3)nc2C)c1` yielded a cytotoxicity at 10 µM of -15.5%. For `NCC1CCN(c2cnn(CCCn3cccn3)c(=O)c2)CC1`, the cytotoxicity at 10 µM was -52.8%. For `CC(C)CC(C#N)NC(=O)c1ccc(Oc2cccnc2)cc1` (stereo not drawn), the cytotoxicity at 10 µM was -11.4%. For `Cc1cc2[nH]c(O)nc2cc1NCc1ccccc1`, the cytotoxicity at 10 µM was 16%. With `COc1c(C2CCCN2CC(=O)N(C)c2nccs2)c(C)nn1C` (stereo not drawn) the cytotoxicity at 10 µM was 3.37%. `Cn1ccc(C(=O)NCc2ccc(CN3CCCCC3)cc2)cc1=O` gave a cytotoxicity at 10 µM of -12.4%. `CCc1nc(C)c(C(=O)N2CCCC(c3noc(C)n3)C2)s1` (stereo not drawn) gave a cytotoxicity at 10 µM of 5.82%. With `COc1cccc(OCC(=O)NCc2ccc3[nH]c(=O)[nH]c3c2)c1` the cytotoxicity at 10 µM was 2.59%. `Cc1nc2ccccn2c1CN(Cc1cccnc1)CC1CCCO1` (stereo not drawn) showed a cytotoxicity at 10 µM of -7.1%. `COc1nn(C)cc1C(=O)NCC(OC)c1ccccc1C` (stereo not drawn) gave a cytotoxicity at 10 µM of -8.32%. `COc1ccc(-c2ccc(C(=O)NCCCC(N)=O)c(F)c2)c(F)c1` gave a cytotoxicity at 10 µM of 0.393%. `CC1=N[C@@]2(CC[C@@H]3CN(C(=O)NC(C)C)C[C@@H]32)C(=O)N1CC(C)C` showed a cytotoxicity at 10 µM of 7.74%. `CN(C)CCCNC(=O)c1ccccc1NC(=O)c1ccccc1Cl` gave a cytotoxicity at 10 µM of -0.986%. With `CC(C)c1nnc(NC(=O)c2cccc(OCC(F)(F)F)n2)[nH]1` the cytotoxicity at 10 µM was -1.26%. With `CNC(=O)N1CC[C@H]2N(C)CC[C@@]2(C(=O)N2CCOCC2)CC1` the cytotoxicity at 10 µM was -2.72%. `Cc1noc(-c2ccc(N(C)Cc3ccncn3)nc2)n1` gave a cytotoxicity at 10 µM of 1.11%. Compound `CCc1noc(CN2CCC(C(=O)Nc3cnn(CC)c3)CC2)n1` has a cytotoxicity at 10 µM of 3.43%. `CC(Sc1nnnn1C1CCOCC1)C(=O)NC1CCCCC1` (stereo not drawn) gave a cytotoxicity at 10 µM of 18.3%. In the case of `COc1cccc2c1OCCCN(Cc1ncccc1C(=O)O)C2`, the cytotoxicity at 10 µM is reported as 4.12%. `CN(C1CCCCC1)S(=O)(=O)NC1CCN(c2ncccn2)CC1` gave a cytotoxicity at 10 µM of 6.99%. Compound `CNC(=O)C1(CCCc2cnccn2)CCN1Cc1ccc(C)cc1` (stereo not drawn) has a cytotoxicity at 10 µM of 0.615%. Compound `OCc1cc2ccccc2nc1N1CCCCC1` has a cytotoxicity at 10 µM of 14.1%. With `CCC[C@H]1CN(CCS(C)(=O)=O)C[C@@H]1NC(=O)c1ccccc1F` the cytotoxicity at 10 µM was -5.88%. In the case of `Cc1cccc(C(=O)N2CCSCC2)c1NC(=O)c1cccnc1`, the cytotoxicity at 10 µM is reported as -2.83%. In the case of `CC(C)CCN(C(=O)c1nc(S(C)(=O)=O)n2ccccc12)C1CC1`, the cytotoxicity at 10 µM is reported as -2.63%. `COc1c(CNC2CCOc3ccccc32)c(C)nn1C` (stereo not drawn) showed a cytotoxicity at 10 µM of 4.25%. `CCN(CC)C(=O)Nc1ccc(C(=O)N(C)C)c(C)c1` showed a cytotoxicity at 10 µM of 7.52%. In the case of `Cn1ccnc1C(=O)N1CCC2(CCCN2CC2CC2)CC1`, the cytotoxicity at 10 µM is reported as 8.31%. For `Cn1ncc2c1CCCN(C(=O)C1CC1)C2`, the cytotoxicity at 10 µM was -8.27%. Compound `Brc1cnc(NCCCOCC2CCOCC2)nc1` has a cytotoxicity at 10 µM of 16.8%. `CC(C)CCN1C2(CCN(c3ncccn3)C2)c2ccccc2S1(=O)=O` (stereo not drawn) gave a cytotoxicity at 10 µM of 1.35%. Compound `CCOc1ccc(C(C)NC(=O)N2CCC(C(N)=O)CC2)cc1OC` (stereo not drawn) has a cytotoxicity at 10 µM of -4.56%. For `CC1(C)CC(N(Cc2ccncc2)Cc2cccnc2)CC(C)(C)N1`, the cytotoxicity at 10 µM was -14.6%. For `Cc1[nH]ncc1C(=O)N1CCOC(c2cccs2)C1` (stereo not drawn), the cytotoxicity at 10 µM was 8.8%. With `CN1[C@@H]2CC[C@H]1CN(C(=O)CCc1csc(N)n1)CC2` the cytotoxicity at 10 µM was -0.0143%. `CS(=O)(=O)NCC(=O)NC1CCc2nccn2C1` (stereo not drawn) showed a cytotoxicity at 10 µM of 16.2%. Work on `CCc1cc(C(=O)N2CCC(c3cc4ncccc4cn3)CC2)on1` yielded a cytotoxicity at 10 µM of -13%. Compound `Cc1nc(COC[C@@H]2CC[C@H]3[C@H](CCN3S(C)(=O)=O)O2)cs1` has a cytotoxicity at 10 µM of 5.22%. `CN(Cc1ccon1)C1CCN(c2cccc(-c3cscn3)c2)CC1` gave a cytotoxicity at 10 µM of -3.96%. Work on `O=C(Cc1cc(-c2ccc3c(c2)OCCO3)on1)NCc1ccccn1` yielded a cytotoxicity at 10 µM of 26.4%. In the case of `Cn1ncc2c1CN(Cc1ccccc1F)CC2COCC1CC1` (stereo not drawn), the cytotoxicity at 10 µM is reported as 1.47%. In the case of `CN(C)C(=O)CN(C)C(=O)c1cnc(Cc2ccc(F)cc2)s1`, the cytotoxicity at 10 µM is reported as 8.66%. In the case of `c1ccc(-n2ccc(CN3CCCC3Cn3cccn3)n2)cc1` (stereo not drawn), the cytotoxicity at 10 µM is reported as -2.48%. `CC(C)N(CC(=O)Nc1cccc(C(=O)N(C)C)c1)C1CC1` showed a cytotoxicity at 10 µM of -4.81%. Work on `CCc1csc(CNC2CCN(Cc3ccccc3)C2)n1` (stereo not drawn) yielded a cytotoxicity at 10 µM of 4.82%. For `CN(CC(N)=O)Cc1csc(-c2ccc(F)cc2)n1`, the cytotoxicity at 10 µM was 2.5%. With `COCCNc1cc(-c2ccccc2C(=O)O)c2cc[nH]c2n1` the cytotoxicity at 10 µM was 2.13%. `CCN1CCn2c(C)cnc2C12CCN(C(=O)N(C)C)CC2` gave a cytotoxicity at 10 µM of 4.91%. Work on `CC(=O)NC1CCN(C(=O)Nc2cccc(C(F)(F)F)c2)CC1` yielded a cytotoxicity at 10 µM of -6.74%. `COCC(=O)N1C[C@@H](OCc2cccnc2)[C@H]2OCCC[C@@H]21` gave a cytotoxicity at 10 µM of 2.53%. `COc1cc(C2CC(=O)Oc3cc(C)[nH]c(=O)c32)ccc1OC(F)F` (stereo not drawn) showed a cytotoxicity at 10 µM of 7.34%. In the case of `CO[C@H]1CN(Cc2cc(Cn3cncn3)c(C)cc2C)CC[C@H]1N`, the cytotoxicity at 10 µM is reported as -7.29%. In the case of `O=C(NCCCn1cccn1)c1nnc2ccccc2n1`, the cytotoxicity at 10 µM is reported as 0.14%. `COc1ccc2cc(CNc3c(C)nn(C(C)C)c3C)ccc2c1` showed a cytotoxicity at 10 µM of -56.6%.
